Only some compounds are listed: those with a hit (about 3% of all), similar ones and a draw of the others.
MPTP inh – inhibitors of mitochondrial permeability transition pore. AID 602449. isolated mouse mitochondria, Ca2+ swelling absorbance, 30 min. inhibition, % at 10 µM. actives 1.4% (n = 360,000);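 active means inhibition of 50% or more, scaled per plate between neutral and stimulator controls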;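 further: 0% = DMSO wells given calcium and 100% = 1 mM EGTA wells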
MIN6 prolif – inducers of beta-cell replication in MIN6 cells. proliferation, % at 10 µM. AID 2380. actives 0.29% (n = 330,000). MIN6 cells proliferation, ATPlite luminescence, 48 h; cells starved in 0.2% serum; 100% = growth in 10% serum;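 active means compounds whose signal lies at least 3.5 SD above the mean of all wells on their plate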;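 further: 0% = DMSO-treated cells in low-serum medium and 100% = 10% serum control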
Granule exo inh – blocks lytic granule exocytosis; TALL-104 LAMP-1 surface exposure, flow cytometry; cells stimulated with thapsigargin and PMA; inhibition, % at 10 µM; actives 0.66% (n = 360,000); AID 651702;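 active means inhibition above about 55%, limit read from the data; inconclusive means no clear call, values can overlap the other calls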
Apaf1 inhib – inhibitors of human Apaf-1 apoptosome | reconstituted apoptosome caspase-3 activity, DEVD-Rh110 fluorescence | inhibition, % at 20 µM | actives 0.71% (n = 330,000); active means inhibition of at least 40% at 20 µM;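 further: plate controls were DMSO wells for no effect and DEVD-CHO caspase inhibitor wells for full effect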
Target sequence (O14727 whole entry, looked up): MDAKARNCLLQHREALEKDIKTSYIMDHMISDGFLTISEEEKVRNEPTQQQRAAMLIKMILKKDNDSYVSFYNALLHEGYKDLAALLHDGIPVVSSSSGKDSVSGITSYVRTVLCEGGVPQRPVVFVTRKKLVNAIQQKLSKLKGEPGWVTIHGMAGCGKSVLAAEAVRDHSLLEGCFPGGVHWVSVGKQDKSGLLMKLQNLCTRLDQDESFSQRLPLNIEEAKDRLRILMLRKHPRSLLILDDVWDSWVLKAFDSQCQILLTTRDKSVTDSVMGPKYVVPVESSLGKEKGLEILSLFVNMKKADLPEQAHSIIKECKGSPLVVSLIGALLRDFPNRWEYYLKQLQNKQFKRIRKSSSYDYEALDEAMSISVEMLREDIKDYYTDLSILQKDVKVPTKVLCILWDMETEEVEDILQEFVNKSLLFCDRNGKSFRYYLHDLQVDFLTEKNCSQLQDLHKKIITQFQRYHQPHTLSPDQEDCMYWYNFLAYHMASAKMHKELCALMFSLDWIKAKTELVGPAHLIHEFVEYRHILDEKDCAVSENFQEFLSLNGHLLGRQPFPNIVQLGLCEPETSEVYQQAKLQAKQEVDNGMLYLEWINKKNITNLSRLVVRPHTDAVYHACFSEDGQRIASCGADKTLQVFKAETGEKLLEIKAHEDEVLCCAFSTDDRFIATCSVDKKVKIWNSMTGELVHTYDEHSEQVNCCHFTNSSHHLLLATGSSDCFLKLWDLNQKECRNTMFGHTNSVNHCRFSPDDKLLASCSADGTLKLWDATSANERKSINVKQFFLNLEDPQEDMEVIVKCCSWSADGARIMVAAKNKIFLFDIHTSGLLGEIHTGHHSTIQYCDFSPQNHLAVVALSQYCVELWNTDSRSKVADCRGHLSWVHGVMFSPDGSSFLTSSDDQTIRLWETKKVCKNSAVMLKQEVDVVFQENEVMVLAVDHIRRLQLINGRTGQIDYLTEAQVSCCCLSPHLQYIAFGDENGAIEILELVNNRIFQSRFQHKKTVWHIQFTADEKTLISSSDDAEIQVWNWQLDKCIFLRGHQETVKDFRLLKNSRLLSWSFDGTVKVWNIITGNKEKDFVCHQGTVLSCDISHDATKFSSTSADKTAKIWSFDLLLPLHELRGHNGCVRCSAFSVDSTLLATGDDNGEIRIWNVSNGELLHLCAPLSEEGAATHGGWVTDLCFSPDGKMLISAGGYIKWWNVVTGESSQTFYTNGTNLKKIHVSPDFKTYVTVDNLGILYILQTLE
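System: Apoptosome proteins | Medium: Hepes pH 7.5 with detergent and BSA | Also added: Cytochrome c trigger plus (Z-DEVD)2-Rh110 caspase-3 substrate | Incubation: 30 min compound preincubation, 50 min activation, room temperature | Detection: Rhodamine 110 fluorescence at Ex 480/Em 540 nm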
UBC13 polyUb – human UBC13 polyubiquitination inhibition; P61088; UBC13 polyubiquitin chain formation, TR-FRET; inhibition, % at 20 µM; actives 0.47% (n = 330,000); AID 485273; in the data active means inhibition above about 45%, passing the limit was not always enough; inconclusive means no clear call, values can overlap the other calls
iPSC survival up – enhancers of human iPSC single-cell survival; AID 602274; actives 0.044% (n = 360,000); survival enhancement, % at 20 µM; hiPSC single-cell survival, ATPlite luminescence; 100% = ROCK inhibitor wells, 0% = DMSO; in the data active means survival enhancement above about 18%;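 further: cells exposed to compounds for 16 hours before the ATP read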
Casp3 UBC13 ctr – counter-screen for UBC13 inhibitors: human caspase-3 inhibition; shares compounds with UBC13 polyUb; Recombinant caspase-3, Caspase-Glo 3/7 luminescence, 60 min; inhibition, % at 20 µM; actives 4% (n = 1,400); AID 488856;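 active means mean inhibition across replicates above about 26%, limit read from the data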;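 further: plate controls were DMSO with caspase-3 for no effect and DMSO wells lacking enzyme for full effect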
UBC13 conf – human UBC13 polyubiquitin inhibition, confirmed; shares compounds with UBC13 polyUb; UBC13 polyubiquitination, TR-FRET, biochemical; inhibition, % at 10 µM; actives 68% (n = 1,400); in the data active means inhibition above about 45%; inconclusive means no clear call, values can overlap the other calls
* = called active by the depositor; ? = inconclusive; · = no result given.

SMILES | MPTP inh | MIN6 prolif | Granule exo inh | Apaf1 inhib | UBC13 polyUb | iPSC survival up | Casp3 UBC13 ctr | UBC13 conf
c1ccc(NC2=NCCN2CCC2CCCC2)cc1 | -0.2 | 1.9 | -2.2 | -0.6 | 4.9 | -2.7 | · | ·
CN(C)CCCN(C(=O)c1ccc(S(=O)(=O)N(C)Cc2ccccc2)cc1)c1nc2cc3c(cc2s1)OCO3 | -1.2 | -6.2 | 34.0 | 24.8 | 90.2* | 0.1 | 0.2 | 108.4*
CCCS(=O)(=O)c1ncc(Cl)c(C(=O)Nc2ccc(S(=O)(=O)Nc3ncccn3)cc2)n1 | -0.5 | -2.4 | -1.4 | -9.2 | 53.4* | -0.5 | -1.5 | 50.2*
CCn1c(=O)cc(SCC(=O)N2CCN(C3CCCCC3)CC2)c2ccccc21 | -1.5 | 0.2 | -1.0 | -10.1 | 79.3* | 0.0 | -2.4 | ?
NC(c1csc(Nc2ccccn2)n1)C1CCCCC1 (configuration not stated) | 2.1 | · | 4.4 | · | · | -0.9 | · | ·
CC(C(=O)NC1CCCC1)N(C(=O)c1snc(C(N)=O)c1N)c1ccc2c(c1)OCCO2 (configuration not stated) | -0.9 | -3.1 | -4.9 | -1.3 | 72.2* | 0.6 | 1.2 | 72.1*
NC(CO)C(=O)NNCc1ccc(O)c(O)c1O (configuration not stated) | -2.1 | -7.7 | -1.2 | 50.9* | 47.9* | -2.5 | 1.9 | 30.4
COc1cccc(OCC(O)CN2CCN(CCN3C(=O)c4cccc5cccc(c45)C3=O)CC2)c1 (configuration not stated) | -0.2 | -0.2 | 1.6 | 3.2 | 61.2* | -1.8 | -1.6 | 62.9*
Cc1ccccc1-c1nn(-c2ccc(F)cc2F)cc1CNCC(C)O (configuration not stated) | -0.7 | -0.5 | 9.6 | -2.4 | 6.7 | 0.3 | · | ·
COc1ccc(C(=O)NCCS(=O)(=O)NCc2ccccc2OC)cc1 | -1.0 | 0.0 | 1.6 | -4.7 | 0.2 | -0.5 | · | ·
c1ccc(C[C@H]2CNCCN2CCCCC2CCCCC2)cc1 | 0.7 | -8.0 | -5.2 | 49.4* | 60.9* | -3.4 | 3.2 | 67.5*
Cn1c(=O)c2c(SCC(=O)N3CCN(c4ccccc4)CC3)nc(C3CC3)nc2n(C)c1=O | -0.5 | -2.6 | -3.3 | 16.2 | 63.1* | 2.6 | -1.5 | ?
CCn1c(=O)cc(SCC(=O)NCCCN2CCN(c3ccccc3F)CC2)c2ccccc21 | 0.3 | 0.7 | 5.4 | -6.4 | 58.2* | 1.9 | -2.7 | ?
O=C(COC(=O)c1cccc(S(=O)(=O)N2CCc3ccccc3C2)c1)NCc1ccco1 | -12.3 | 4.3 | 2.7 | 9.0 | -6.7 | -2.6 | · | ·
CN(Cc1ccccc1)C(=O)CCSc1nc(-c2ccc3c(c2)OCO3)cc(C(F)(F)F)n1 | 0.6 | -5.9 | -3.9 | 22.9 | 45.6* | -2.0 | -2.3 | 42.5
O=C(OCC(=O)N1CCN(c2ccccc2)CC1)c1nc(Cl)ccc1Cl | -2.8 | -3.4 | -3.2 | 1.7 | 0.1 | -0.4 | · | ·
Cc1ccc(NC2=CC(=O)CC(c3ccccc3)C2)cc1 (configuration not stated) | 0.9 | 1.1 | 4.2 | -8.8 | 45.0* | 0.3 | -2.5 | -0.5
COC(=O)c1ccc(N2CCN(c3ccccc3)CC2)c(N)c1 | 3.0 | -0.6 | 0.5 | 7.2 | 11.6 | -0.6 | · | ·
Oc1cccc(-c2nc3c4c(ncn3n2)-c2ccccc2CC42CCCC2)c1 | 10.8 | -6.3 | 34.3 | 19.7 | 6.5 | 1.8 | · | ·
Cc1ccc2nc(N3CCN(CCO)CC3)nc(-c3ccccc3)c2c1 | 1.2 | -2.5 | 4.2 | 9.7 | 19.4 | -0.1 | · | ·
COc1cc(/C=C2/C(=O)CNC2=O)ccc1O | 1.0 | 4.5 | 0.1 | -13.3 | -306.2 | -1.4 | · | ·
COc1ccc(C[C@H]2CN3C(=NC[C@@H]3C(C)C)N2CCNC(=O)CCC2CCCCC2)cc1 | 1.5 | -7.8 | -2.3 | 26.4 | 52.9* | -3.1 | -0.9 | 19.7
Cc1cc(N2CCN(C)CC2)nc2ccc(NC(=S)N3CCN(c4ccc(Cl)cc4)CC3)cc12 | 3.9 | -6.0 | 23.6 | 15.6 | 76.2* | 1.0 | 4.6 | 70.5*
CC[C@H](C)[C@@H]1NC(=O)c2cc([N+](=O)[O-])cc(F)c2NCCCC[C@@H](C(N)=O)NC(=O)[C@H](CCCCN)NC1=O | -0.7 | 0.1 | -10.9 | -5.1 | 77.9* | 1.4 | -1.1 | 61.9*
CCCCC(=O)N(C)c1c(C)nc2ccc(C(=O)NCCOc3ccc(OC)cc3)cn12 | -2.3 | · | -3.2 | · | · | -0.6 | · | ·
SMILES | MPTP inh | MIN6 prolif | Granule exo inh | Apaf1 inhib | UBC13 polyUb | iPSC survival up | Casp3 UBC13 ctr | UBC13 conf
CCc1nc2ccccc2c(C(=O)OCCN2C(=O)c3ccccc3C2=O)c1C | 1.0 | -7.7 | 1.1 | 17.3 | 52.0* | 0.2 | -3.0 | 70.2*
CCOC(=O)[C@@H]1[C@H]2COc3ccc(Br)cc3[C@H]2N2C(=O)N(c3ccc(F)cc3)C(=O)[C@@]12C | 0.2 | -1.0 | -13.0 | 8.8 | -10.2 | 4.6 | · | ·
Cc1ccc2cc3c(nc2c1)N(c1ccccc1)CC3 | 0.0 | 0.6 | -1.3 | 12.5 | 46.0* | 1.3 | 0.4 | 32.5
COc1ccccc1NC(=O)c1c(N=Cc2ccccc2O)cnn1C | · | -1.5 | · | 10.9 | 86.7* | · | -0.9 | 96.4*
CC(=O)Nc1ccc(NC(=O)Nc2cccc(Cl)c2)cc1 | 0.5 | -0.1 | -4.6 | 0.5 | 9.6 | 0.4 | · | ·
Cc1ccc(-c2csc3nc[nH]c(=O)c23)cc1 | 0.2 | -2.1 | -1.7 | -1.3 | 7.1 | 0.4 | · | ·
Cc1ccc(Sc2ncccc2C(=O)NCc2cc([N+](=O)[O-])ccc2O)cc1C | 2.3 | 4.6 | 3.2 | -0.2 | -17.3 | -0.3 | · | ·
Cc1cccc(NC(=O)c2cccc(S(=O)(=O)N3CCc4ccccc4C3)c2)n1 | -0.4 | -4.8 | 12.1 | 12.3 | 6.5 | -0.3 | · | ·
Nc1ccc2c(c1)C(=O)Cc1ccccc1S2 | -8.5 | 0.0 | -0.2 | -9.7 | 57.5* | 0.2 | 0.6 | 32.3
CCOC(=O)c1c(NC(=O)c2ccc(C)cc2)sc2c1CC(C)(C)NC2(C)C | · | -5.7 | · | 54.3* | 48.6* | · | -2.6 | 10.9
COc1ccc(CCN(/C=C2\Sc3ccccc3C2=O)C(C)=O)cc1OC | 3.4 | -1.6 | 2.9 | 1.5 | 51.8* | -0.3 | 0.5 | 33.7
Cc1nc(N)c2c(Cc3cccc4ccccc34)nn(C(C)(C)C)c2n1 | -0.4 | -7.0 | -2.7 | 26.3 | 74.1* | 1.7 | -4.1 | 42.8

High-throughput results (PubChem BioAssay)
